Inconclusive results are not listed.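 The calls were made as follows, unless noted: active = growth inhibition above 25% in both replicates, a cutoff set 3 SD above the mean; inconclusive = above 25% in only one replicate; inactive = the rest.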
What was measured:
[1] = S. cerevisiae growth inhibition in permissive medium (OD615), pilot counter-assay for S. cerevisiae lifespan shortening project, permissive growth control (AID 705); details: OD615, 24 h, at 10 µM, hits give high values
In short: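 assay system = Saccharomyces cerevisiae strain carrying genetically modified DeaD replicative-lifespan system | technique = absorbance (optical density) at 615 nm | buffer or medium = permissive raffinose/galactose medium | timing = cells pre-grown 4 h, then 24 h compound exposure, 30 °C humidified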

[2] = S. cerevisiae growth inhibition in restrictive medium, OD615, pilot screen, restrictive growth control, yeast lifespan reduction project (AID 706;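 active = growth inhibition above a set limit, 3 SD over mean compound inhibition, in both replicates, cut at about 43% in these data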;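 also: modified DeaD lifespan yeast strain shifted to restrictive glucose medium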); details: OD615, 48 h, at 10 µM, hits give high values
In short: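 System: modified S. cerevisiae. Buffer or medium: CSMM-D glucose medium. Incubation: 4 h pre-growth plus 48 h compound exposure, 30 °C. Detection: absorbance (optical density) measured at 615 nm.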

[3] = doxorubicin toxicity protection in MRP-1 cells – H69AR cells, CellTiter-Glo, duplicate, MRP-1 activator project, pilot screen (AID 807;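 active = viability increase at or above a cutoff of the median across tested compounds plus 3 SD, cut at about 8.5% in these data, passing the limit was not always enough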;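 also: compound pretreatment 18-22 h then 72 h combined with doxorubicin; 0% = doxorubicin alone and 100% = vehicle without doxorubicin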); details: H69AR viability with doxorubicin, CellTiter-Glo luminescence; at 10 µM; hits give high values
[4] = viability of HCT116 without oncogenic beta-catenin – human colon tumor cells, pilot screen (AID 823;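 active = cell viability at or below a set limit in both duplicate runs, the limit being the all-compound median minus 4 SD, cut at about 23% in these data, passing the limit was not always enough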;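 also: 0% = wells killed by 20 µM Hyamine and 100% = untreated DMSO cell wells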); details: HCT116 beta-catenin knockout viability, CellTiter-Glo, 60 h; at 10 µM; hits give low values
[5] = viability of PTEN-null HCT116 cells – cell-based, HCT116 clonal line, CellTiter-Glo, pilot screen (AID 824;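 active = viability at or below 27.92% in each of two runs, the all-compound median minus 4 SD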;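 also: 0% = 20 µM Hyamine control and 100% = vehicle cell control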); details: HCT116 PTEN-deleted viability, 60 h, at 10 µM, hits give low values
[6] = RAM pathway blockade in budding yeast – dse1pr::URA3 reporter, 5-FOA selection, pilot screen (AID 869;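 active = inhibition over a set limit, the all-compound mean plus 3 SD, in both replicate runs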;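 also: 0% = DMSO wells with no growth and 100% = 10 µM 1-NA-PP1 with full growth; RAM network block rescues cells from 5-FOA so hits raise OD615 growth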); details: S. cerevisiae dse1pr::URA3 5-FOA growth, OD615, 2 d; at 10 µM; hits give high values; strain carries analog-sensitive mutant Cbk1 kinase
[7] = RAM signaling pathway blockade in yeast – S. cerevisiae, Pdr1DBD-CYC8 efflux-inhibited sensitized strain, primary screen (AID 1298;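 active = RAM network inhibition above 8.4% in each of two replicates, 3 SD over the compound average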;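 also: 0% = DMSO untreated cells without growth and 100% = 10 µM 1-NA-PP1 full growth; higher means more yeast growth rescued from 5-FOA killing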); details: S. cerevisiae cbk1-as DSE1-URA3 strain, 5-FOA growth OD615, 2 d; at 50 µM; hits give high values

Cc1c(NC(=O)CCCCCN2C(=O)C3C4C=CC(C4)C3C2=O)c(=O)n(-c2ccccc2)n1C (centres undefined)
inactive: growth inhibition [1] 5.03% | growth inhibition [2] 5.79% | viability increase [3] -0.51% | viability [4] 103% | viability [5] 100% | inhibition [6] 0.685% | RAM network inhibition [7] 2.6%

Cc1ccc(-n2nnc3c(=O)n(CC(=O)N4CCOCC4)cnc32)cc1
inactive: growth inhibition [1] -0.37% | growth inhibition [2] 0.95% | viability increase [3] -1.94% | viability [4] 101% | viability [5] 94.2% | inhibition [6] 1.23% | RAM network inhibition [7] 3.05%

CCn1cc(C2=NC(c3ccccc3)CO2)c2ccccc21 (centres undefined)
inactive: growth inhibition [1] -11% | growth inhibition [2] -8.14% | viability increase [3] -4.95% | viability [4] 91.6% | viability [5] 83.3% | inhibition [6] 1.46% | RAM network inhibition [7] 0.69%

Cc1cccc(NC(=O)CN2CCN(CC(=O)Nc3cccc(C)c3)CC2)c1
inactive: growth inhibition [1] -14.3% | growth inhibition [2] -10% | viability increase [3] -4.48% | viability [4] 90.1% | viability [5] 98% | inhibition [6] 0.165% | RAM network inhibition [7] 2.17%

O=C(CSc1nnc(Cc2cc(=O)[nH]c(=O)[nH]2)n1-c1ccc(F)cc1)N1CCCCC1
inactive: growth inhibition [1] -4.41% | growth inhibition [2] 1.35% | viability increase [3] -0.28% | viability [4] 104% | viability [5] 105% | inhibition [6] 0.87% | RAM network inhibition [7] 2.55%

COc1cccc2cc3c(=O)n(-c4ccccc4)nc-3oc12
inactive: growth inhibition [1] -29.6% | growth inhibition [2] -20.8% | viability increase [3] -7.1% | viability [4] 97.2% | viability [5] 92.1% | inhibition [6] 2.73% | RAM network inhibition [7] 3.19%

COC(=O)c1ccc2c(=O)n3c(nc2c1)SCC(c1ccccc1)=N3
inactive: growth inhibition [1] 2.69% | growth inhibition [2] -0.25% | viability increase [3] -1.81% | viability [4] 95.1% | viability [5] 94.8% | inhibition [6] 2.39% | RAM network inhibition [7] 10.7%

Cc1sc2nc(SCC(=O)N3CCOCC3)[nH]c(=O)c2c1C
inactive: growth inhibition [1] -1.58% | growth inhibition [2] -1.96% | viability increase [3] -1.93% | viability [4] 105% | viability [5] 92.2% | inhibition [6] 1.8% | RAM network inhibition [7] 2.17%

C=CCn1c(=O)/c(=C/c2cc(OC)c(OC)c(OC)c2)s/c1=C(/C#N)c1nc2ccccc2n1C
inactive: growth inhibition [1] -4.25% | growth inhibition [2] 8.29% | viability increase [3] -3.61% | viability [4] 46.3% | viability [5] 50.9% | inhibition [6] 3.67% | RAM network inhibition [7] 4.52%

COc1ccc(NC(=O)c2cc3c(=O)n(C)c4ccccc4c3n2C)cc1OC
inactive: growth inhibition [1] -0.735% | growth inhibition [2] -6.07% | viability increase [3] -5.17% | viability [4] 93.8% | viability [5] 80.9% | inhibition [6] 2.05% | RAM network inhibition [7] 5.74%

Cn1nc(-c2ccc(Cl)cc2)c2cc(C(=O)N3CCOCC3)sc21
inactive: growth inhibition [1] -6.13% | growth inhibition [2] 4.78% | viability increase [3] -5.6% | viability [4] 89.4% | viability [5] 80.5% | inhibition [6] 1.29% | RAM network inhibition [7] 3.38%

CCc1cc(C(=O)COc2ccccc2F)c(O)cc1O
inactive: growth inhibition [1] -11.9% | growth inhibition [2] 11.9% | viability increase [3] -2.43% | viability [4] 96.1% | viability [5] 99.5% | inhibition [6] -0.155% | RAM network inhibition [7] -0.21%
